Experimental findings from ChEMBL document CHEMBL4152200, “Targeting the entrance channel of NNIBP: Discovery of diarylnicotinamide 1,4-disubstituted 1,2,3-triazoles as novel HIV-1 NNRTIs with high potency against wild-type and E138K mutant virus” (Eur J Med Chem, 2018) are described below.

Bounds are passed on as bounds.

The test system of one series is TZM. Put plainly: Cytotoxicity against human TZM-bl cells by CytoTox-Glo reagent-based assay. It is filed as cell-based. In outline:
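TZM-bl cells exposed to compound at various concentrations. Cytotoxicity measured by CytoTox-Glo assay.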

Series [1] has as its system Human immunodeficiency virus 1. Put plainly: Antiviral activity against HIV1 harboring reverse transcriptase Y188L mutant infected in human MT4 cells assessed as inhibition of viral replication after 5 days by MTT assay. It is filed as functional, organism-based. Particulars: Human immunodeficiency virus 1, MT4, 120 h. In outline: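 MT-4 cells in exponential growth, resuspended into wells holding HIV-1 stock (IIIB, RES056 K103N/Y181C, F227L/V106A, L100I, K103N, E138K, Y181C or Y188L) at 100–300 CCID₅₀, or into mock-infected wells. Viability read by MTT reduction to formazan, measured spectrophotometrically 5 days post-infection. EC₅₀ is the concentration giving 50% protection against virus-induced cytotoxicity.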
In general terms: Tetrazolium assays rely on reduction of a dye to a coloured formazan, in cell work by metabolically active cells.

Series [2] deals with Human immunodeficiency virus 1. Briefly: Antiviral activity against HIV1 harboring reverse transcriptase F227L/V106A double mutant infected in human MT4 cells assessed as inhibition of viral replication after 5 days by MTT assay. Format: functional, organism-based. To be noted: Human immunodeficiency virus 1, MT4, 120 h.
Series [3] deals with Human immunodeficiency virus 1. Put plainly: Antiviral activity against HIV1 harboring reverse transcriptase L100I mutant infected in human MT4 cells assessed as inhibition of viral replication after 5 days by MTT assay. It is filed as functional, organism-based. Particulars: Human immunodeficiency virus 1, MT4, 120 h.
The subject of series [4] is Human immunodeficiency virus 1. Put plainly: Antiviral activity against HIV1 harboring reverse transcriptase K103N mutant infected in human MT4 cells assessed as inhibition of viral replication after 5 days by MTT assay. Format: functional, organism-based. To be noted: Human immunodeficiency virus 1, MT4, 120 h.
Series [5] deals with Human immunodeficiency virus 1. Put plainly: Antiviral activity against HIV-1 RES056 harboring reverse transcriptase K103N/Y181C double mutant infected in human MT4 cells assessed as inhibition of viral replication after 5 days by MTT assay. Format: functional, organism-based. To be noted: Human immunodeficiency virus 1, RES056, MT4, 120 h.
The next series deals with MT4. Briefly: Cytotoxicity against human MT4 cells assessed as decrease in cell viability after 5 days by MTT assay. It is filed as cell-based. To be noted: mt4, 120 h. In outline:
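Mock-infected MT-4 cells, exponentially growing, seeded with compound in culture medium without virus; run in parallel with the antiviral assay. Viability read spectrophotometrically by MTT reduction five days later.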

A short description of series [6]: Selectivity index, ratio of CC50 for human MT4 cells to EC50 for HIV1 harboring reverse transcriptase K103N mutant. It is filed as toxicity. Particulars: read-out: Ratio CC50/EC50. In outline: (§1)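 SI is CC₅₀ divided by EC₅₀, both by MTT after 5 days in MT-4 cells. CC₅₀ comes from mock-infected cultures run in parallel and is the concentration reducing their viability by 50%. EC₅₀ comes from cultures infected with the given mutant strain at 100–300 CCID₅₀.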

Series [7] is described as follows: Selectivity index, ratio of CC50 for human MT4 cells to EC50 for HIV1 harboring reverse transcriptase L100I mutant. Format: toxicity. Particulars: read-out: Ratio CC50/EC50. In outline:
as §1

The subject of series [8] is Human immunodeficiency virus 1. Put plainly: Resistance factor, ratio of EC50 for HIV1 harboring reverse transcriptase Y188L mutant to EC50 for wild-type HIV-1 3B. It is filed as functional. In outline:
(§2)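 Resistance fold is EC₅₀ against the mutant strain divided by EC₅₀ against WT IIIB. Both EC₅₀ values come from the 5-day MTT protection assay in MT-4 cells infected with 100–300 CCID₅₀ of virus.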

Series [9] can be described thus: Selectivity index, ratio of CC50 for human MT4 cells to EC50 for HIV1 harboring reverse transcriptase F227L/V106A mutant. It is filed as toxicity. Particulars: read-out: Ratio CC50/EC50. In outline: as §1
The nature of series [10]: Selectivity index, ratio of CC50 for human MT4 cells to EC50 for HIV1 harboring reverse transcriptase E138K mutant. It is filed as toxicity. Particulars: read-out: Ratio CC50/EC50. In outline:
as §1

Series [11] relates to Human immunodeficiency virus 1. Briefly: Resistance factor, ratio of EC50 for HIV1 harboring reverse transcriptase L100I mutant to EC50 for wild-type HIV-1 3B. It is filed as functional. In outline:
as §2

The nature of series [12]: Selectivity index, ratio of CC50 for human MT4 cells to EC50 for HIV1 harboring reverse transcriptase Y181C mutant. To be noted: read-out: Ratio CC50/EC50. Format: toxicity. In outline:
as §1

Series [13] has as its system Human immunodeficiency virus 1. Briefly: Antiviral activity against HIV1 harboring reverse transcriptase E138K mutant infected in human MT4 cells assessed as inhibition of viral replication after 5 days by MTT assay. Format: functional, organism-based. To be noted: Human immunodeficiency virus 1, MT4, 120 h.
Series [14] relates to Human immunodeficiency virus 1. Put plainly: Resistance factor, ratio of EC50 for HIV1 harboring reverse transcriptase E138K mutant to EC50 for wild-type HIV-1 3B. It is filed as functional. In outline:
as §2

Series [15] has as its system Human immunodeficiency virus 1. Briefly: Resistance factor, ratio of EC50 for HIV1 harboring reverse transcriptase K103N mutant to EC50 for wild-type HIV-1 3B. Format: functional. In outline:
as §2

Series [16] has as its system Human immunodeficiency virus 1. Put plainly: Antiviral activity against HIV1 harboring reverse transcriptase Y181C mutant infected in human MT4 cells assessed as inhibition of viral replication after 5 days by MTT assay. It is filed as functional, organism-based. To be noted: Human immunodeficiency virus 1, MT4, 120 h.
The test system of series [17] is Human immunodeficiency virus 1. Put plainly: Resistance factor, ratio of EC50 for HIV1 harboring reverse transcriptase Y181C mutant to EC50 for wild-type HIV-1 3B. Format: functional. In outline: as §2
Series [18] relates to Human immunodeficiency virus 1. Briefly: Resistance factor, ratio of EC50 for HIV1 harboring reverse transcriptase F227L/V106A mutant to EC50 for wild-type HIV-1 3B. Format: functional. In outline: as §2
Series [19] concerns Human immunodeficiency virus 1. Briefly: Antiviral activity against wild-type HIV-1 3B infected in human MT4 cells assessed as inhibition of viral replication after 5 days by MTT assay. It is filed as functional, organism-based. Particulars: Human immunodeficiency virus 1, 3B, MT4, 120 h.
A short description of series [20]: Selectivity index, ratio of CC50 for human MT4 cells to EC50 for HIV1 harboring reverse transcriptase Y188L mutant. Format: toxicity. To be noted: read-out: Ratio CC50/EC50. In outline:
as §1

Series [21] is described as follows: Selectivity index, ratio of CC50 for human MT4 cells to EC50 for HIV-1 RES056 harboring reverse transcriptase K103N/Y181C double mutant infected in human MT4 cells. Particulars: read-out: Ratio CC50/EC50. It is filed as toxicity, cell-based. In outline: as §1
Series [22] can be described thus: Selectivity index, ratio of CC50 for human MT4 cells to EC50 for wild-type HIV1 3B. It is filed as toxicity. Particulars: read-out: Ratio CC50/EC50. In outline:
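Wild-type HIV-1 IIIB at 100–300 CCID50 added to MT-4 cells with compound, with mock-infected wells in parallel. MTT viability was read at day 5. […] SI = CC50/EC50.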

As a reminder, the CC50 is the concentration at which the toxic effect on the cells reaches its halfway point. Regarding `Cc1cc(/C=C/C#N)cc(C)c1Nc1ccnc(Nc2ccc(C#N)cc2)n1` [RILPIVIRINE], in the series with TZM, the CC50 is > 341000 nM.
Broadly, the EC50 is the midpoint of the concentration-response curve. Consider `Cc1cc(C#N)cc(C)c1Oc1nc(Nc2ccc(C#N)cc2)nc(N)c1Br` [ETRAVIRINE], for which the EC50 turned out to be 11 nM in series [1] and 5 nM in series [2].
Regarding `Cc1cn([C@H]2C[C@H](N=[N+]=[N-])[C@@H](CO)O2)c(=O)[nH]c1=O` [ZIDOVUDINE], the EC50 in series [3] is 5 nM; in series [4] it was 8 nM; in series [5], 11 nM. Further, in the series on MT4, the CC50 was > 7480 nM.
On to `Cc1cc(C)c(Oc2cc(Nc3ccc(C#N)cc3)ncc2C(=O)NCc2cn(CCC#N)nn2)c(C)c1`, for which the selectivity ratio in series [6] was determined as 158; in series [7], 38; in [9], 121; in series [10] it was 2630; in series [12], 450; in [20], 18. The EC50 in [3] was 1060 nM; in series [1], 2240 nM; in [2] it was 330 nM; in [4], 250 nM; in series [13], 15 nM; in series [16], 89 nM. In addition, the results for the EC50 in series [19] and in series [5] were 20 nM and 2310 nM, respectively. Moreover, the “Ratio EC50” value amounted to 112 in series [8]; 53 in series [11]; 0.8 in series [14]; 12.5 in series [15]; 4.5 in [17]; 16.5 in [18]. Further, the CC50 in the series with MT4 stood at 40200 nM.
Regarding `Cc1cc(C)c(Oc2cc(Nc3ccc(C#N)cc3)ncc2C(=O)NCc2cn(CCCO)nn2)c(C)c1`, the selectivity ratio was found to be 62 in series [6]; 13 in series [7]; 32 in series [9]; 5 in series [21]; 651 in [10]; 109 in series [12]. Moreover, the results for the selectivity ratio in series [22] and in [20] were 678 and 8, respectively. The EC50 amounted to 1950 nM in [3]; 3170 nM in series [1]; 780 nM in series [2]; 410 nM in series [4]; 39 nM in [13]; 230 nM in series [16]. The EC50 in series [19] is 37 nM; in series [5], 5230 nM. Moreover, the “Ratio EC50” value amounted to 85.7 in [8]; 52.7 in series [11]; 1.1 in series [14]; 11.1 in series [15]; 6.2 in series [17]; 21.1 in series [18]. Besides, the CC50 with MT4 came out at 25200 nM.
As to `Cc1cc(C)c(Oc2cc(Nc3ccc(C#N)cc3)ncc2C(=O)NCc2cn(CC(N)=O)nn2)c(C)c1`, the selectivity ratio in [6] worked out at 23; in [7], 7; in [9], 13; in series [21], 5; in [10] it was 159; in [12], 29. Also, the selectivity ratio in [22] is 139; in series [20] it was 5. Besides, the EC50 was 3520 nM in series [3]; 4460 nM in series [1]; 1800 nM in [2]; 1030 nM in series [4]; 150 nM in series [13]; 830 nM in series [16]. Also, the EC50 in series [19] was 172 nM; in series [5], 5330 nM. The “Ratio EC50” value in series [8] is 25.9; in series [11], 20.5; in series [14] it was 0.9; in series [15], 6; in [17] it was 4.8; in series [18] it was 10.5. The CC50 in the series with MT4 is 24000 nM.
For `CC(=O)Cn1cc(CNC(=O)c2cnc(Nc3ccc(C#N)cc3)cc2Oc2c(C)cc(C)cc2C)nn1`, the selectivity ratio came out at 73 in series [6]; 19 in series [7]; 33 in series [9]; 9 in series [21]; 756 in [10]; 123 in series [12]. The selectivity ratio was 670 in series [22] and 6 in [20]. The EC50 in series [3] was 1000 nM; in series [1], 3200 nM; in [2], 590 nM; in series [4], 260 nM; in [13], 26 nM; in [16], 160 nM. For the same compound, the results for the EC50 in series [19] and in series [5] were 29 nM and 2210 nM, respectively. Also, the “Ratio EC50” value is recorded as 110.3 in series [8]; 34.5 in [11]; 0.9 in series [14]; 9 in series [15]; 5.5 in series [17]; 20.3 in series [18]. For the same compound, in the series with MT4, the CC50 was determined as 19400 nM.
Turning to `CC(C)Nc1cccnc1N1CCN(C(=O)c2cc3cc(NS(C)(=O)=O)ccc3[nH]2)CC1` [DELAVIRDINE], the EC50 in series [3] came out at 2540 nM; in series [1], 840 nM; in [2], 2270 nM; in series [4], 3000 nM; in series [13], 51 nM; in series [16], 2460 nM. Further, the EC50 in [19] is 38 nM. The “Ratio EC50” value is 22.1 in series [8]; 66.8 in [11]; 1.3 in series [14]; 78.9 in series [15]; 64.7 in [17]; 59.7 in series [18].
In the case of `CCOC(=O)CCn1cc(CNC(=O)c2cnc(Nc3ccc(C#N)cc3)cc2Oc2c(C)cc(C)cc2C)nn1`, the selectivity ratio in series [21] is < 1; in [22], 25. The EC50 is 847 nM in [19] and > 21500 nM in [5]. Further, in the series with MT4, the CC50 was found to be 21500 nM.
